According to ChEMBL document CHEMBL3124843, “Synthesis, cytostatic, antimicrobial, and anti-HCV activity of 6-substituted 7-(het)aryl-7-deazapurine ribonucleosides” (J Med Chem, 2014):
Active and inactive are the calls of the source. No rule for the calls is given here.

Columns and labels:
Pseudomonas aeruginosa [1] = assay: Antibacterial activity against multi-resistant Pseudomonas aeruginosa A/16575 after 24 hrs; assay type: functional, organism-based
K562 [2] = assay: Cytostatic activity against human K562 cells after 72 hrs by MTT assay; assay type: functional, cell-based; settings: K562, 72 h
Procedure, shortened: (§1)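 IC50 is the concentration that cuts cell growth by 50%, read by quantitative metabolic MTT staining after a 3-day treatment. The resistant sublines were made by raising the concentration of the cytotoxic drug step by step. CEM-DNR-bulk (daunorubicin-selected) stably overexpresses mrp-1. K562-TAX (paclitaxel-selected) expresses only mdr-1. HCT116p53−/− carries null p53 alleles. BJ and MRC-5 are nonmalignant fibroblasts.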

[3] = Cytostatic activity against human CEM-DNR-bulk cells after 72 hrs by MTT assay; assay type: functional, cell-based; procedure, shortened: as §1
Staphylococcus aureus [4] = assay: Antibacterial activity against methicillin-resistant Staphylococcus aureus MRSA 4591 after 24 hrs; assay type: functional, organism-based
Hepatitis C virus [5] = assay: Antiviral activity against Hepatitis C virus subtype 2a infected in human HuH7 cells; assay type: functional, organism-based, Hepacivirus hominis; settings: genotype 2a, Huh-7
A549 = assay: Cytostatic activity against human A549 cells after 72 hrs by MTT assay; assay type: functional, cell-based; settings: A549, 72 h; procedure, shortened: as §1
MRC5 = assay: Cytostatic activity against human MRC5 cells after 72 hrs by MTT assay; assay type: ADME, cell-based; settings: MRC5, 72 h; procedure, shortened: as §1
[6] = test system: Staphylococcus haemolyticus; assay: Antibacterial activity against methicillin-resistant Staphylococcus haemolyticus A/16568 after 24 hrs; assay type: functional, organism-based
Staphylococcus aureus [7] = assay: Antibacterial activity against Staphylococcus aureus CCM 3953 after 24 hrs; assay type: functional, organism-based
Escherichia coli [8] = assay: Antibacterial activity against multi-resistant Escherichia coli C/16702 after 24 hrs; assay type: functional, organism-based
[9] = Antiproliferative activity against human HeLaS3 cells after 72 hrs by XTT assay; assay type: functional, cell-based; settings: HeLa S3, 72 h
Procedure, shortened: (§2)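 Antiproliferative test on HL-60 promyelocytic leukemia and HeLa S3 cervical carcinoma cells growing in liquid suspension.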

HepG2 = assay: Antiproliferative activity against human HepG2 cells after 72 hrs by XTT assay; assay type: functional, cell-based; settings: HepG2, 72 h
Enterococcus faecalis = assay: Antibacterial activity against Enterococcus faecalis CCM 4224 after 24 hrs; assay type: functional, organism-based
CCRF-CEM [10] = assay: Cell cycle arrest in human CCRF-CEM cells assessed as accumulation at sub-G1 phase at IC50 after 24 hrs by propidium iodide staining-based flow cytometric analysis (reference value: 9.6%); assay type: functional
CCRF-CEM [11] = assay: Cytostatic activity against human CCRF-CEM cells after 72 hrs by MTT assay; assay type: functional, cell-based; procedure, shortened: as §1
K562 [12] = assay: Cytostatic activity against paclitaxel-resistant human K562 cells after 72 hrs by MTT assay; assay type: functional, cell-based; settings: K562, 72 h; procedure, shortened: as §1
HL-60 = assay: Antiproliferative activity against human HL60 cells after 72 hrs by XTT assay; assay type: functional, cell-based; settings: HL-60, 72 h; procedure, shortened: as §2
Pichia kudriavzevii = assay: Antifungal activity against Candida crusei after 48 hrs; assay type: functional, organism-based
[13] = Cytotoxicity against human HuH7 cells infected with Hepatitis C virus subtype 2a; assay type: cell-based, Huh-7
[14] = Cytotoxicity against human HuH7 cells infected with Hepatitis C virus subtype 1b; assay type: cell-based, Huh-7
CCRF-CEM [15] = assay: Mitotic arrest in human CCRF-CEM cells assessed as pH3Ser10-positive cells at IC50 after 24 hrs by propidium iodide staining-based flow cytometric analysis (reference value: 1.4%); assay type: functional
Pseudomonas aeruginosa [16] = assay: Antibacterial activity against Pseudomonas aeruginosa CCM 3955 after 24 hrs; assay type: functional, organism-based
HCT-116 [17] = assay: Cytostatic activity against p53-deficient human HCT116 cells after 72 hrs by MTT assay; assay type: functional, cell-based; settings: HCT-116, 72 h; procedure, shortened: as §1
HCT-116 [18] = assay: Cytostatic activity against human HCT116 cells after 72 hrs by MTT assay; assay type: functional, cell-based; settings: HCT-116, 72 h; procedure, shortened: as §1
CCRF-CEM [19] = assay: Inhibition of RNA synthesis in human CCRF-CEM cells assessed as BrU-positive cells at IC50 after 24 hrs by propidium iodide staining-based flow cytometric analysis (reference value: 43.3%); assay type: functional; design: scale not given: the % may be the effect or the level left
Candida tropicalis = assay: Antifungal activity against Candida tropicalis after 48 hrs; assay type: functional, organism-based
Hepatitis C virus [20] = assay: Antiviral activity against Hepatitis C virus subtype 1b infected in human HuH7 cells; assay type: functional, organism-based, Hepacivirus hominis; settings: genotype 1b, Huh-7
Escherichia coli [21] = assay: Antibacterial activity against Escherichia coli CCM 3954 after 24 hrs; assay type: functional, organism-based
Candida albicans = assay: Antifungal activity against Candida albicans after 48 hrs; assay type: functional, organism-based
BJ = assay: Cytostatic activity against human BJ cells after 72 hrs by MTT assay; assay type: ADME, cell-based; procedure, shortened: as §1
Candida parapsilosis = assay: Antifungal activity against Candida parapsilosis after 48 hrs; assay type: functional, organism-based

Row | Structure (SMILES) | Activity (Pseudomonas aeruginosa [1]) | IC50 (K562 [2]) [nM] | IC50 [3] [nM] | Activity (Staphylococcus aureus [4]) | EC50 (Hepatitis C virus [5]) [nM] | IC50 (A549) [nM] | IC50 (MRC5) [nM] | Activity [6] | Activity (Staphylococcus aureus [7]) | Activity (Escherichia coli [8]) | IC50 [9] [nM] | IC50 (HepG2) [nM] | Activity (Enterococcus faecalis) | IC50 (CCRF-CEM [11]) [nM] | IC50 (K562 [12]) [nM] | IC50 (HL-60) [nM] | Activity (Pichia kudriavzevii) | CC50 [13] [nM] | CC50 [14] [nM] | Activity (CCRF-CEM [15]) [%] | other results
1 | CN(C)c1ncnc2c1c(I)cn2[C@@H]1O[C@H](CO)[C@@H](O)[C@H]1O | inactive | 70 | 100 | inactive | > 44000 | 340 | 91700 | inactive | inactive | inactive | 190 | 13900 | inactive | 1590 | 50 | 50 | inactive | > 44000 | > 44000 | 1.3 | Activity (CCRF-CEM [10]): 9.4%; Activity (Pseudomonas aeruginosa [16]): inactive; IC50 (HCT-116 [17]): 120 nM; IC50 (HCT-116 [18]): 90 nM; Activity (CCRF-CEM [19]): 4.8%; Activity (Candida tropicalis): inactive; EC50 (Hepatitis C virus [20]): 690 nM; Activity (Escherichia coli [21]): inactive; Activity (Candida albicans): inactive; IC50 (BJ): 45700 nM; Activity (Candida parapsilosis): inactive
2 | COc1ncnc2c1c(-c1ccoc1)cn2[C@@H]1O[C@H](CO)[C@@H](O)[C@H]1O | inactive | 190 | > 20000 | inactive | 8280 | 1160 | 29400 | inactive | inactive | inactive | 1790 | 290 | inactive | 110 | 2820 | 150 | inactive | > 44000 | > 44000 | 1.6 | Activity (CCRF-CEM [10]): 8.5%; Activity (Pseudomonas aeruginosa [16]): inactive; IC50 (HCT-116 [17]): 130 nM; IC50 (HCT-116 [18]): 110 nM; Activity (CCRF-CEM [19]): 0.7%; Activity (Candida tropicalis): inactive; EC50 (Hepatitis C virus [20]): 330 nM; Activity (Escherichia coli [21]): inactive; Activity (Candida albicans): inactive; IC50 (BJ): 28800 nM; Activity (Candida parapsilosis): inactive
3 | CN(C)c1ncnc2c1c(-c1ccsc1)cn2[C@@H]1O[C@H](CO)[C@@H](O)[C@H]1O | inactive | 530 | > 20000 | inactive | > 44000 | > 20000 | > 100000 | inactive | inactive | inactive | > 15000 | > 20000 | inactive | 3480 | > 20000 | 1920 | inactive | > 44000 | > 44000 | 0.7 | Activity (CCRF-CEM [10]): 6.8%; Activity (Pseudomonas aeruginosa [16]): inactive; IC50 (HCT-116 [17]): > 20000 nM; IC50 (HCT-116 [18]): > 20000 nM; Activity (CCRF-CEM [19]): 0.7%; Activity (Candida tropicalis): inactive; EC50 (Hepatitis C virus [20]): 38400 nM; Activity (Escherichia coli [21]): inactive; Activity (Candida albicans): inactive; IC50 (BJ): > 100000 nM; Activity (Candida parapsilosis): inactive
4 | CNc1ncnc2c1c(-c1ccco1)cn2[C@@H]1O[C@H](CO)[C@@H](O)[C@H]1O | inactive | 220 | > 20000 | inactive | 140 | 2570 | 90800 | inactive | inactive | inactive | 5000 | 850 | inactive | 180 | 15100 | 620 | inactive | > 44000 | > 44000 | 1.4 | Activity (Pseudomonas aeruginosa [16]): inactive; IC50 (HCT-116 [17]): 440 nM; IC50 (HCT-116 [18]): 230 nM; Activity (CCRF-CEM [19]): 1%; Activity (Candida tropicalis): inactive; EC50 (Hepatitis C virus [20]): 60 nM; Activity (Escherichia coli [21]): inactive; Activity (Candida albicans): inactive; IC50 (BJ): 5040 nM; Activity (Candida parapsilosis): inactive
5 | CSc1ncnc2c1c(-c1ccco1)cn2[C@@H]1O[C@H](CO)[C@@H](O)[C@H]1O | inactive | 40 | 230 | inactive | 50 | 50 | 73900 | inactive | inactive | inactive | 540 | 220 | inactive | 50 | 210 | 120 | inactive | > 44000 | 38600 | 0.7 | Activity (CCRF-CEM [10]): 7.9%; Activity (Pseudomonas aeruginosa [16]): inactive; IC50 (HCT-116 [17]): 10 nM; IC50 (HCT-116 [18]): 20 nM; Activity (CCRF-CEM [19]): 5%; Activity (Candida tropicalis): inactive; EC50 (Hepatitis C virus [20]): 70 nM; Activity (Escherichia coli [21]): inactive; Activity (Candida albicans): inactive; IC50 (BJ): 260 nM; Activity (Candida parapsilosis): inactive
6 | COc1ncnc2c1c(-c1ccco1)cn2[C@@H]1O[C@H](CO)[C@@H](O)[C@H]1O | inactive | 60 | 160 | inactive | 30 | 30 | 1700 | inactive | inactive | inactive | 1020 | 300 | inactive | 20 | 380 | 100 | inactive | > 44000 | > 44000 | 1.4 | Activity (CCRF-CEM [10]): 6.8%; Activity (Pseudomonas aeruginosa [16]): inactive; IC50 (HCT-116 [17]): 40 nM; IC50 (HCT-116 [18]): 40 nM; Activity (Candida tropicalis): inactive; EC50 (Hepatitis C virus [20]): 20 nM; Activity (Escherichia coli [21]): inactive; Activity (Candida albicans): inactive; IC50 (BJ): 430 nM; Activity (Candida parapsilosis): inactive
